# Hits are enriched below; roughly 3.4% of the tested compounds scored in any of these assays.
# SIRT5 inh: SIRT5 desuccinylase inhibitors, primary screen, biochemical, fluorescence imaging, single point, set 5; NAD-dependent protein deacylase sirtuin-5, mitochondrial (Homo sapiens), Q9NXA8; Purified SirT5, succinyl-peptide AMC, trypsin-coupled fluorescence; inhibition, % at 15 µM; 1.1% of 330,000 active; AID 652115, 2013; in the data active = inhibition above about 15%; inconclusive = no clear call, values can overlap the other calls
# ERAP1 HTS inh: human ERAP1 aminopeptidase inhibitors, primary screen, biochemical, single point, plate reader. AID 652197, 2013. Endoplasmic reticulum aminopeptidase 1 (Homo sapiens), Q9NZ08. recombinant ERAP1, Leu-AMC fluorescence, 60 min. inhibition, % at 10.7 µM. 0.15% of 340,000 active;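 active = mean replicate inhibition of at least 30%, or all replicates individually reaching that 30% level; inactive = mean below 30% and not every replicate reaching it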
# E-sel inducer: E-selectin induction in HUVECs, primary screen, imaging, HUVEC, immunofluorescence imaging, single point; P16581; normalized: neutral wells 0, TNF-alpha wells 100; activation, % at 7.58 µM; 0.37% of 260,000 active; AID 686992, 2013;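 active = mean E-selectin-positive cell signal at least 10% of the positive control, reached in at least 60% of replicates, without over 20% cell loss; inconclusive = no rule given, readout overlaps actives, possibly toxicity-flagged; inactive = the rest, including those meeting only one limit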
#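 Material: HUVEC primary endothelial cells; Amount: 3,000 cells per well; Dosing: single concentration; Medium: EGM-2 growth medium on 0.1% gelatin-coated wells; Read-out basis: percent E-selectin-positive cells; Signal: immunofluorescence imaging; Control set: TNF-alpha, DMSO.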
# AF4-AF9 inh: inhibitors of AF4 peptide binding to AF9, primary screen, biochemical, AlphaScreen, biotin-AF4 peptide, FLAG-AF9, single point; Protein AF-9 (Homo sapiens), P42568; inhibition, % at 10 µM; 0.47% of 350,000 active; AID 651704, 2012;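 active = every replicate reaching a set inhibition limit, whatever the replicate mean, cut at about 25% in these data; inconclusive = mean inhibition reaches that limit but some replicates miss it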
# Target sequence (P42568 whole entry, looked up): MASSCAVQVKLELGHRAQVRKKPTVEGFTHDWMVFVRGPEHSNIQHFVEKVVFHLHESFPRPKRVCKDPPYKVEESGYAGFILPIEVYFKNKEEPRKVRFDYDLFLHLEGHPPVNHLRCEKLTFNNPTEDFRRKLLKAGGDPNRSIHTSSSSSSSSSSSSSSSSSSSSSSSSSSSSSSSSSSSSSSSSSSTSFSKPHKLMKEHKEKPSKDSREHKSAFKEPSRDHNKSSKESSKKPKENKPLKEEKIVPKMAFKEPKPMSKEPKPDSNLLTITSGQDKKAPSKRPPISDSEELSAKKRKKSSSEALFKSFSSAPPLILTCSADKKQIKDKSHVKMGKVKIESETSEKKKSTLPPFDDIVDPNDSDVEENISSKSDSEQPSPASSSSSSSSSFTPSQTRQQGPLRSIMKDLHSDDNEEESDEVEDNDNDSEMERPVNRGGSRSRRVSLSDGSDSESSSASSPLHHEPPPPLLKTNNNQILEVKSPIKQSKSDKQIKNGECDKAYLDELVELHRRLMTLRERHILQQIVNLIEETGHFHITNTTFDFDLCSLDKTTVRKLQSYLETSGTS
# S100A4 MyoIIA: inhibitors of S100A4-myosin IIA peptide binding, primary screen, biochemical, fluorescence polarization, TAMRA-MyoIIA peptide; Protein S100-A4 (Homo sapiens), P26447; inhibition, % at 10.7 µM; 0.14% of 360,000 active; AID 652163, 2013;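 active = mean inhibition of at least 70% across replicates, with every replicate also reaching that level; inconclusive = mean inhibition reaches 70% but some replicates fall short; inactive = mean inhibition below 70%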
# Target sequence (P26447 whole entry, looked up): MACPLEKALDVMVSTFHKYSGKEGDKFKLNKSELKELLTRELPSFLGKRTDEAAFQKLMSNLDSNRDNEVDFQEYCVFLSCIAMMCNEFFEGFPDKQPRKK
#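 Material: human S100A4 monomer with TAMRA-labelled myosin IIA peptide; buffer or medium: HEPES pH 7.2 with CaCl2, KCl, NaCl, DTT, Triton; compound dosing: one concentration per compound; schedule: 5 min incubation before reading; benchmarks: neutral control DMSO, positive control TFP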
# Ecoli rRNA inh: reduced GFP signal of wild-type E. coli, primary screen, bacterial rRNA inhibitor project, GFP/RFP fluorescence, OD600, single point; E. coli WT GFP vs humanized-ribosome RFP mutants, 24 h; hits give low values; DMSO median 0, no signal -100; GFP signal change (wild-type ribosome), % (no concentration beside the values); 1.6% of 350,000 active; AID 720706, 2013;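 active = significant combined selectivity score with lowered wild-type GFP, culture density cut under 30%, mutant RFP and density less affected; inactive = any of these conditions unmet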
# A number is an active result; i = inactive; ? = inconclusive; nt = no result shown.
SMILES,SIRT5 inh,ERAP1 HTS inh,E-sel inducer,AF4-AF9 inh,S100A4 MyoIIA,Ecoli rRNA inh
CN(C)C(=O)[C@@H]1[C@@H](CO)[C@@H]2Cn3c(cccc3=O)[C@@H]2N1C(=O)NC1CCCC1,i,nt,i,nt,i,i
O=C(c1ccccc1F)N1CC(=O)N2[C@@H](CO)[C@H](c3ccc(C#Cc4ccccc4)cc3)[C@@H]2C1,i,i,i,i,79,i
O=C(O)c1cccc(Nc2cc(Cl)c3nonc3c2[N+](=O)[O-])c1,i,i,i,i,i,i
Cc1ccc(S(=O)(=O)N(C)C[C@H]2Oc3ccc(NC(=O)Nc4ccc5c(c4)OCO5)cc3C(=O)N([C@H](C)CO)C[C@@H]2C)cc1,i,i,i,i,i,i
CO[C@@H]1CN(C)C(=O)c2cc(NS(=O)(=O)c3ccc(C)cc3)ccc2OC[C@H](C)NC[C@H]1C,i,i,i,i,i,i
CC(=O)N1/C(=C/c2ccc(N(C)C)cc2)C(=O)c2ccccc21,i,i,i,44,i,i
C/C=C/c1ccc([C@@H]2[C@@H](C#N)N(C(=O)NC3CCCC3)[C@@H]2CO)cc1,i,i,i,i,i,i
O=C(COC(=O)/C=C/c1cccs1)Nc1cccc(S(=O)(=O)N2CCCC2)c1,15.2,i,i,i,i,i
COc1cccc(C(=O)Oc2ccc(N3C(=O)CCC3=O)c(C)c2)c1,16,i,i,i,i,i
COc1ccccc1C(=O)Nc1ccc2ccccc2c1,i,nt,nt,i,i,-32.7
O=C(NCc1ccccc1)[C@@H]1[C@@H](CO)[C@@H]2Cn3c(ccc(-c4cccnc4)c3=O)[C@@H]2N1Cc1cocn1,nt,nt,i,nt,nt,i
Cc1cc(C)n(C(=O)c2cccc([N+](=O)[O-])c2C)n1,33.7,i,nt,i,i,i
COc1ccc(S(=O)(=O)N(C)C[C@H]2Oc3cc(C#CC4CCCC4)ccc3S(=O)(=O)N([C@@H](C)CO)C[C@H]2C)cc1,i,i,i,i,i,i
C[C@@H]1CN([C@@H](C)CO)S(=O)(=O)c2ccc(C#CC3CC3)cc2O[C@@H]1CN(C)C(=O)c1cccnc1,i,i,i,i,i,i
O=C(c1ccncc1)N1CC2(C1)[C@H](c1ccccc1)[C@H](CO)N2C(=O)c1ccncc1,i,i,i,i,i,i
COc1ccc(NC(=O)N[C@H]2CC[C@@H](CCNC(=O)CCN3CCCCC3)O[C@H]2CO)cc1,i,i,i,i,i,i
COc1ccc(C#Cc2ccc([C@@H]3[C@H]4CN(C(=O)Nc5cccc(F)c5)CCCCN4[C@H]3CO)cc2)cc1,i,nt,i,nt,nt,i
CNC[C@H]1OCCCC[C@H](C)Oc2ccc(NC(=O)NC(C)C)cc2C(=O)N([C@@H](C)CO)C[C@@H]1C,i,i,i,i,i,i
O=C1CN(C(=O)c2ccc(Cl)c(S(=O)(=O)N3CCc4ccccc43)c2)c2ccccc2N1,i,i,i,i,i,-34.6
CO[C@@H]1CN(C)C(=O)c2ccc(NC(C)=O)cc2OC[C@H](C)N(C(=O)c2ccccc2)C[C@@H]1C,nt,nt,nt,nt,nt,i
N#Cc1ccsc1NC(=O)CSc1nnnn1-c1ccc(O)cc1,nt,i,i,i,i,-25.5
C[C@H]1CCCCO[C@H](CN(C)C(=O)Nc2ccccc2)[C@@H](C)CN([C@@H](C)CO)C(=O)c2cc(NC(=O)Nc3cccc4ccccc34)ccc2O1,i,i,i,i,i,i
Cc1ccc(S(=O)(=O)Nc2ccc3c(c2)CC(=O)N([C@H](C)CO)C[C@H](C)[C@H](CN(C)Cc2ccc(C(=O)O)cc2)O3)cc1,nt,nt,i,nt,nt,i
COc1ccc(S(=O)(=O)N(C)C[C@@H]2OCCCC[C@H](C)Oc3ccc(NS(=O)(=O)c4ccc(C)cc4)cc3C(=O)N([C@H](C)CO)C[C@H]2C)cc1,22,i,i,i,i,i
CN(C[C@H]1[C@@H](c2ccc(C3=CCCC3)cc2)[C@@H](CO)N1CCC(F)(F)F)S(C)(=O)=O,24.7,nt,i,i,nt,i
SMILES,SIRT5 inh,ERAP1 HTS inh,E-sel inducer,AF4-AF9 inh,S100A4 MyoIIA,Ecoli rRNA inh
Cc1cccc(N2CCN(c3nc4ccccc4n4cnnc34)CC2)c1C,i,i,i,i,i,i
N=c1c(C(=O)NCCc2ccccc2)cc2c(=O)n3ccccc3nc2n1CCCN1CCOCC1,i,i,i,i,i,i
CO[C@H]1CN(C)C(=O)c2cc(NC(=O)c3ccno3)ccc2OC[C@@H](C)NC[C@@H]1C,i,i,i,i,i,i
CCCC#Cc1cnc2c(c1)C(=O)N([C@H](C)CO)C[C@H](C)[C@@H](CN(C)C(=O)c1ccc(F)cc1)O2,i,i,i,i,i,i
O=C(c1cccnc1)N1C[C@@H]2[C@H](c3ccccc31)[C@H](CO)N2C(=O)Nc1ccccc1Cl,i,i,i,i,i,i
CC(OC(=O)/C=C/c1ccccc1)C(=O)Nc1ccc2c(c1)OCCO2 (centres undefined),20,i,i,i,i,i
COc1cccc(-n2c(SCC(=O)NCC3CCCO3)nc3c([nH]c4ccccc43)c2=O)c1 (centres undefined),i,i,i,i,i,-24
C[C@@H]1CN([C@H](C)CO)C(=O)c2cccc(NC(=O)C3CC3)c2O[C@@H]1CN(C)Cc1ccccc1,i,i,72,i,i,i
COc1ccccc1NC(=O)N[C@H]1CC[C@H](CCn2cc(C3(O)CCCC3)nn2)O[C@@H]1CO,i,i,i,i,i,i
Cc1[nH]c2ccccc2c1C1=CC(=O)C=CC1=O,i,78,i,i,i,i
COc1ccc(C(=O)NCCCn2ccnc2)cc1[N+](=O)[O-],i,i,i,i,i,i
O=C(c1cccnc1)n1nc(NCc2ccccc2)nc1NCc1ccccc1,i,i,i,?,i,-35
COCCn1c(SCC(=O)Nc2cccnc2Cl)nc2ccccc21,i,i,i,i,i,i
O=C(NCCCn1ccnc1)c1ccc(NS(=O)(=O)c2ccc(Cl)c(Cl)c2)cc1,20,i,nt,i,i,i
CCc1c(O)nc(SCC(=O)Nc2nc3ccccc3s2)n(C2CCCCC2)c1=O,i,i,nt,i,i,-16.6
O=C(Nc1ccccc1F)N1C[C@@H]2N[C@H](C1)C2c1ccc(/C=C/c2ccccc2)cc1 (some centres undefined),26.9,i,i,i,i,i
Cc1cc(C)n2nc(C(=O)N3CCN(c4ccc([N+](=O)[O-])cc4)CC3)nc2n1,i,40.9,i,i,i,nt
COc1ccc(S(=O)(=O)N(C)C[C@H]2Oc3ccc(NS(=O)(=O)c4ccc(Cl)cc4)cc3C(=O)N([C@H](C)CO)C[C@H]2C)cc1,i,i,i,i,i,i
C[C@H]1CCCCO[C@@H](CN(C)S(=O)(=O)c2cn(C)cn2)[C@@H](C)CN([C@@H](C)CO)C(=O)c2cc(NC(=O)CCC(F)(F)F)ccc2O1,i,i,i,i,i,i
CCC(=O)N1CC2(CN(Cc3cccnc3)C2)c2c(n(C)c3cc(OC)ccc23)[C@H]1CO,nt,i,i,i,i,i
COC(=O)N(C)C[C@H]1OCc2ccccc2-c2c(n(C)c3ccccc23)C(=O)N([C@@H](C)CO)C[C@@H]1C,18.3,i,i,i,i,i

# Bioassay records: PubChem, Broad Institute
